Results taken from ChEMBL document CHEMBL2439964, “Identification of a series of 1,3,4-trisubstituted pyrazoles as novel hepatitis C virus entry inhibitors” (Bioorg Med Chem Lett, 2013).
Calls of active or inactive are those of the source. No cut-off for these calls is given here.

What was measured:
[1] = tested on: Hepatitis C virus; test: Antiviral activity against HCV genotype-1 pseudoparticle expressing envelope protein E1 and E2 assessed as inhibition of pseudoparticles entry into human Huh-H1 cells after 2 days by luciferase reporter gene assay; assay type: functional, organism-based, Hepacivirus hominis; conditions: genotype 1, Huh-H1, 48 h
[2] = Selectivity index, ratio of CC50 for human HuH7 cells to EC50 for cell culture derived HCV; design: species or system Huh-7
Procedure, shortened: (§1)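 Naïve Huh-7 cells in 384-well plates were given serially diluted compound, then infected with cell culture-derived HCV (HCVcc) at MOI 1. Live cells were analysed 72 h post-infection. EC50 came from 10-point dose-response in duplicate with quadruplicate measurements, or 5-point in duplicate for one series. CC50 came from automated per-well cell counts. SI = CC50/EC50.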

[3] = tested on: Vesicular stomatitis virus; test: Antiviral activity against Vesicular stomatitis virus pseudoparticle expressing glycoprotein assessed as inhibition of pseudoparticles entry into human Huh-H1 cells after 2 days by luciferase reporter gene assay; assay type: functional, organism-based
[4] = tested on: Hepatitis C virus; test: Antiviral activity against cell culture derived HCV infected in human HuH7 cells assessed as inhibition of viral replication after 72 hrs; assay type: functional, organism-based, Hepacivirus hominis; conditions: Huh-7, 72 h; procedure, shortened: as §1
[5] = Cytotoxicity against human HuH7 cells; assay type: cell-based, Huh-7; procedure, shortened: as §1
[6] = Cytotoxicity against human Huh-H1 cells; assay type: cell-based

SMILES | EC50 [1] | Ratio CC50/EC50 [2] | inhibition [3] | EC50 [4] | CC50 [5] | CC50 [6]
CN1CCN(CCNCc2cn(-c3ccc(F)cc3F)nc2-c2ccc(Cl)cc2)CC1 | 1.9 µM | 50 | inactive | 0.38 µM | 19 µM | 9.1 µM
Cc1ccccc1-c1nn(-c2ccc(F)cc2F)cc1CNCCCN(C)C | 6.1 µM | >3 | inactive | 6.7 µM | > 20 µM | > 25 µM
CCCCCNc1nc(Nc2ccc([N+](=O)[O-])cc2)nc(OCC(F)(F)F)n1 | – | – | inactive | – | – | > 25 µM
Cc1ccccc1-c1nn(Cc2ccccc2)cc1CNCCN1CCN(C)CC1 | – | >2.3 | – | 7.5 µM | > 20 µM | –
COc1ccc(-c2nn(-c3ccc(F)cc3F)cc2CNCCN2CCN(C)CC2)cc1 | – | >9.5 | – | 2.1 µM | > 20 µM | –
COC(=O)c1ccc(-c2nn(-c3ccc(F)cc3F)cc2CNCCN2CCN(C)CC2)cc1 | – | >5.3 | – | 3.8 µM | > 20 µM | –
CCCN1CCC(CNCc2cn(-c3ccc(F)cc3F)nc2-c2ccccc2C)CC1 | – | >8.8 | – | 2.3 µM | > 20 µM | –
CCCN1CCC(CNCc2cn(-c3ccc([N+](=O)[O-])cc3)nc2-c2ccc(Cl)cc2)CC1 | – | 37 | – | 0.3 µM | 11 µM | –
Cc1ccccc1-c1nn(-c2ccc([N+](=O)[O-])cc2)cc1CNCCN1CCN(C)CC1 | – | >41 | – | 0.49 µM | > 20 µM | –
